Cytotoxicity data for 96 compounds are collected here from ChEMBL document CHEMBL4513216, “Probing the Open Global Health Chemical Diversity Library for Multistage-Active Starting Points for Next-Generation Antimalarials” (ACS Infect Dis, 2020).

SMILES strings stand for the structures.

The series is described as follows: Toxicity liver stage against HepG2, at 10uM. Particulars: human, HepG2-A16-CD81EGFP cells; read-out: INHIBITION
Further details: test concentration 10 uM, cell line HepG2-A16-CD81EGFP. The class given is cell-based. In a few lines:
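Uninfected HepG2-A16-CD81EGFP cells, 3 × 10^3 per well, 1536-well, plated on prespotted compound at 10 μM final, parasite-free screening media added to match infected plates; puromycin 10 μM positive, DMSO 0.5% negative; run in parallel with 48 h PbLuc assay at 37 °C, 5% CO2; viability by CellTiter-Glo luminescence, normalized to controls.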
`CC(C)CCC(=O)N1CCN(C(=O)c2ccc(-n3cccn3)cc2)CC1`: the cytotoxicity at 10 µM came to 4.28%. The same measure for `Cc1ccccc1C(=O)Nc1ccc([C@H]2OCC(=O)N(C)[C@@H]2CO)cc1`: 0.461%; for `CCOc1nc2cnccc2n(CC(=O)Nc2ccccc2OC)c1=O`: -15%. The same measure for `CCOC(=O)c1nc(COc2ccc(CC(N)=O)cc2)no1`: -6.24%; for `COc1ccc2nnc(CCC(=O)Nc3nc4c(s3)CCCC4)n2n1`: -6.98%. Turning to `Cc1cc(NC(=O)C(C)Cn2cncn2)no1` (stereo unspecified), the cytotoxicity at 10 µM was -5.18%. For `Cc1nnsc1C(=O)NCc1nn(C)c2c1COCC2` the value was -0.543%; for `CCOCC(=O)NCC(CC)(OC)c1ccccc1` (stereo unspecified), -0.478%. For `CCn1cc2c(n1)C(COCC1CC1)CN(C(=O)c1ccsc1)C2` (stereo unspecified), the cytotoxicity at 10 µM came to 18.6%. As to `O=C(N1CCCC1)C12CC(CN1Cc1nccs1)C2`, the cytotoxicity at 10 µM is -11.5%. For `CN1Cc2ccccc2CC2(CCN(c3ncc(F)cn3)CC2)C1=O` the value was 6.59%. On to `O=C(Cc1cccnc1)N1CCC2(CCN(C3CCOC3)CC2)C1` (stereo unspecified), for which the cytotoxicity at 10 µM worked out at 5.08%. The same measure for `O=C(O)c1nnn(Cc2cccc(C(F)(F)F)c2)c1-c1ccccn1`: 2.27%; for `CSc1nc2cc(C)n(CC(=O)Nc3nccs3)c2c(=O)n1CC(C)C`: -12.6%; for `CCOC(=O)Cc1cs/c(=N/C(=O)COc2cnc(C)cc2O)[nH]1`: 4.62%. Turning to `CN(C)C(=O)NC[C@H]1OC[C@@H]2CCN(Cc3ccoc3)C[C@@H]21`, the cytotoxicity at 10 µM was 2.82%. With `Cn1cccc1CN1CCC2(CCCN(C(=O)Cc3cccnc3)C2)C1` (stereo unspecified), the cytotoxicity at 10 µM came out at 7.17%.

With `O=C(c1ccsc1)N1CC[C@H]2C[C@@H](c3nnc(C4CC4)o3)O[C@@H]2C1`, the cytotoxicity at 10 µM is -7.36%. For `COc1ccc(OC)c(C(C)NC(=O)c2nn(C)c(C)c2Br)c1` (stereo unspecified), the cytotoxicity at 10 µM was 5.38%. The same measure for `CC(=O)N1CCN(C(=O)c2[nH]nnc2Nc2ccccc2F)CC1`: 2.1%; for `COc1cccc([C@@]2(O)CC[C@@H]3CN(C(=O)c4cn(C)nc4C)C[C@@H]32)c1`: 3.51%; for `Oc1cc(C2CCCCN2CC2CC2)nc(-c2ccncc2)n1` (stereo unspecified): 9.77%.

Take `Cc1cc(N2CCC(Cc3ccncc3)C2)ncn1` (stereo unspecified): the cytotoxicity at 10 µM is 0.328%. For `Cc1cc(N2CCC(Cc3cccnc3)C2)ncn1` (stereo unspecified) the value was -2.15%.

Consider `CC1(c2cc[nH]n2)CCN(C(=O)c2ccc(Cl)cc2)CC1`, for which the cytotoxicity at 10 µM amounted to 0.812%.

As for `CS(=O)(=O)N1CCCC(Cc2cncc(-c3ccccc3C(=O)O)n2)C1` (stereo unspecified), the cytotoxicity at 10 µM is -6.41%. The same measure for `Cc1cc(-c2cnn(CCNC(=O)CCn3cccn3)c2C2CC2)on1`: -4.66%; for `CCc1nccn1-c1cncc(C2CCCN2Cc2ccccn2)n1` (stereo unspecified): -3.47%; for `O=C(C1CCCC1)N1CCn2c(nnc2C2CCCNC2)C1` (stereo unspecified): 1.19%. With `O=C(Cc1c(F)cccc1Cl)NC1CCCCNC1=O` (stereo unspecified), the cytotoxicity at 10 µM is 1.91%.

For `Cc1ccc(CN(C)C(=O)CNC(=O)N2CCc3ccccc3C2)o1`, the cytotoxicity at 10 µM amounted to 5.95%.

As to `c1ncn(CC2CCCN(CC3CCCCC3)C2)n1` (stereo unspecified), the cytotoxicity at 10 µM stood at 4.61%. For `COc1c(Cl)cccc1NCc1csc(C)n1` the value was -10.1%; for `N#CC1(C(=O)N2CCC(Nc3cccnn3)CC2)CCCCC1`, 2.87%. For `CCOCCCC(=O)N1CCN(C(=O)Cc2cccc(OC)c2)CC1` the value was -1.86%; for `N#CCCNC(=O)CSc1cc(F)ccc1F`, -3.74%; for `Cc1nc(NC(=O)C(C)N2CCN(c3cnccn3)CC2)sc1C` (stereo unspecified), 4.75%. For `CC(C)c1n[nH]c(C2CN(Cc3ccno3)CCO2)n1` (stereo unspecified) the value was 5.49%. Take `CC(OCC(F)(F)F)C(=O)N1CCCC1` (stereo unspecified): the cytotoxicity at 10 µM is -14%.

In the case of `Cc1ccc(OCC(=O)NCc2ccco2)nc1`, the cytotoxicity at 10 µM is -0.224%. As for `CC(C)COC1CCN(C(=O)c2cc3ccccc3c(=O)[nH]2)CC1`, the cytotoxicity at 10 µM came to 9.05%. The same measure for `CCc1nnc2n1CCN(C(=O)c1ccc3[nH]nnc3c1)C2`: -0.337%; for `COc1ccccc1C(=O)NCCCN1CCCC1C(=O)N(C)C` (stereo unspecified): -2.94%; for `CCCC(=O)NCC(=O)NC1CC(C)(C)Cc2oc(C)cc21` (stereo unspecified): -4.32%. For `Cc1nccn1CCCNC(=O)C1CCCCN1Cc1ccncc1` (stereo unspecified) the value was -8.18%; for `CCSc1ccc(NC(=O)NC(C)c2c(C)noc2C)cn1` (stereo unspecified), -3.69%; for `CCC(CNC(=O)c1nc(=O)[nH][nH]1)Oc1cccc(C(F)(F)F)c1` (stereo unspecified), -6.25%. On to `CCN(CCc1nccs1)C(=O)c1ccco1`, for which the cytotoxicity at 10 µM came to 15.4%. For `CCOc1ccc(NC(=O)N(CCC#N)Cc2ccccn2)cc1F` the value was -6%.

As to `O=C(c1ccc[nH]1)N1CCCC1c1nc(-c2ccccc2)n[nH]1` (stereo unspecified), the cytotoxicity at 10 µM came to 2.57%.

Turning to `Cc1ccc(OCC(O)Cn2ncc3cnn(C)c(=O)c32)cc1` (stereo unspecified), the cytotoxicity at 10 µM was -3.49%.

Turning to `Cc1ccc(C2CSCCN2C(=O)c2cc(C(N)=O)cs2)o1` (stereo unspecified), the cytotoxicity at 10 µM was 5.48%. As for `Cc1csc(CN(C)C(=O)Nc2cc(F)cc(N3CCCC3)c2)n1`, the cytotoxicity at 10 µM came to 8.16%. For `Cc1cccc(C(C)CNS(=O)(=O)CCCC#N)c1` (stereo unspecified) the value was -2.17%. Consider `CC(C)c1nc(C2CCCN2c2ccnc(C3CCCC3)n2)no1` (stereo unspecified), for which the cytotoxicity at 10 µM was found to be 28.5%. The same measure for `N#Cc1c(F)cccc1N1CCCC(C(=O)Nc2nccs2)C1` (stereo unspecified): 8.92%; for `Cc1c(C(=O)NCCC(=O)N2CCOCC2)oc2c(C)cccc12`: -1.96%. `Cc1ccc(OCC(=O)N(C)Cc2ccc(F)cc2)cn1`: the cytotoxicity at 10 µM came to 7.88%. The same measure for `CCCN1CCC(N(Cc2ncc(C)o2)C(C)=O)C1` (stereo unspecified): -13.1%. In the case of `NC(=O)CN1CCCN(C(=O)c2ccn(-c3ccccc3)n2)CC1`, the cytotoxicity at 10 µM was -1.61%.

As for `O=C(Nc1ccnc(OC2CCOC2)c1)c1cc(F)ccc1F` (stereo unspecified), the cytotoxicity at 10 µM turned out to be 5.87%. Take `O=C(NCCCNC(=O)c1cccc(O)c1)NCc1ccccc1F`: the cytotoxicity at 10 µM was -6.42%.

As to `Cc1cccc(NC(=O)N2CCC3(CCC(C(=O)N(C)C)O3)CC2)c1` (stereo unspecified), the cytotoxicity at 10 µM is -107%. For `COCCCn1cnnc1CNC(=O)c1[nH]c2c(C)cc(C)cc2c1C` the value was 5.22%; for `CN(Cc1ccsc1)C(=O)c1ccc(C2CCCO2)s1` (stereo unspecified), 7.9%; for `CCc1cc(NCCc2cccnc2)n2nc(C)c(C)c2n1`, 2.12%. The same measure for `CCN1CCCC(C)(C(=O)NCc2nnnn2-c2ccccc2)C1` (stereo unspecified): -17.7%; for `Cc1cccc(Cc2nc3c([nH]2)CCCNC3=O)c1`: -12.9%; for `CCCN1CCC(Cc2noc(-c3[nH]cnc3C)n2)CC1`: 1.34%. For `CN1CCN(c2cccc(NC(=O)NCc3csc(N(C)C)n3)c2)C1=O` the value was 0.91%.

For the compound `CN1CCN(CCCOc2ccccc2CN2C[C@H]3CC[C@H]2C3)CC1`, the cytotoxicity at 10 µM was -7.88%. For `O=C(c1ccc(C2CCCN2)s1)N1CC=CC1` (stereo unspecified) the value was 1.33%; for `Cc1ccc(-c2nnc(CN3CCOCC(CO)C3)o2)n1C` (stereo unspecified), -3.28%. For `CCC(C(=O)NC1CCCCC1)n1cccc(OC)c1=O` (stereo unspecified) the value was -2.23%; for `Cc1nc(CNC(=O)c2ccc3c(c2)nc(N2CCOCC2)n3C)cs1`, -1.76%; for `CCC(C(=O)N(C)C)n1ccc2ncccc2c1=O` (stereo unspecified), 3.63%. The same measure for `O=C(c1cnn2cc(CCO)cnc12)N1CCOC(C(F)(F)F)C1` (stereo unspecified): 3.24%; for `Cc1nc(CN2CCCC(CCNS(C)(=O)=O)C2)c[nH]1` (stereo unspecified): -10.2%. For the compound `CCn1nc(C(C)C)cc1C(=O)NCCCOC`, the cytotoxicity at 10 µM was -14.7%.

On to `CC[C@@]1(O)CCN(C(=O)c2ccc(SC)cc2)C[C@H]1O`, for which the cytotoxicity at 10 µM is -17.5%. `CCn1ncnc1C(C)NC(=O)C1CCN(C(C)C)CC1` (stereo unspecified): the cytotoxicity at 10 µM was determined as 18.5%. The same measure for `Cc1nc(C2CCCN(C(=O)CO)C2)cc(N2CCOCC2)n1` (stereo unspecified): -12.9%. The same measure for `Cc1cc(CN2CCN(C(=O)C(C)C)[C@@H]3CS(=O)(=O)C[C@@H]32)ccc1F`: 3.41%; for `CNc1cccc(C2CCCN(C(C)=O)C2)n1` (stereo unspecified): -0.962%; for `Cc1nc(O)c2nnn(C[C@H]3CCCN3C(=O)C(C)(C)C)c2n1`: 3.25%. The same measure for `O=C(CN1CCc2cncnc2C1)NCCOc1ccccc1`: -6.78%; for `Cc1ccc(CC(=O)N2CCCC(c3nc(C)cs3)C2)cn1` (stereo unspecified): -8.13%; for `Cc1cc(NC(=O)CN2CCn3c(nnc3C3CC3)C2)n(C)n1`: -14%. Consider `Cc1ccc(CNC(=O)CN2CCN(CC(O)c3ccco3)CC2)cc1` (stereo unspecified), for which the cytotoxicity at 10 µM is 2.71%.

Take `Cn1cc(C(=O)NC[C@@H]2OC[C@H]3CN(Cc4ccco4)CC[C@H]32)cn1`: the cytotoxicity at 10 µM was -13.4%. For `Cc1ccc(N2CCO[C@H]3[C@H](OCC(=O)N4CCCC4)CC[C@@H]32)cc1` the value was -1.03%.

With `O=C(c1ccncc1F)N1CC[C@@H]2CN(c3ncccn3)CCO[C@@H]2C1`, the cytotoxicity at 10 µM is -77.2%. As to `O=C(c1ccco1)N1CCCC2(CN(Cc3ccc(F)cc3)CCO2)C1` (stereo unspecified), the cytotoxicity at 10 µM turned out to be 0.0288%.

For `c1cc(CN2C[C@@H]3OCCN(CC4CCCO4)[C@@H]3C2)ccn1` (stereo partly specified), the cytotoxicity at 10 µM was -80.2%. Regarding `Cc1cc(N2CCN(C(=O)[C@@H]3C[C@H]4C=C[C@@H]3C4)CC2)cc(C)n1`, the cytotoxicity at 10 µM was -7.62%. The same measure for `O=C(CN1C[C@H]2CC(OCc3ccccc3)C[C@H]2C1)N1CCOCC1` (stereo partly specified): -9.92%.
